Here are results for 1 molecule from ChEMBL document CHEMBL4138058, “Design and synthesis of novel selective estrogen receptor degradation inducers based on the diphenylheptane skeleton” (Medchemcomm, 2017).

Common to all, as to assay type: cell-based
Series [1] concerns the target T1, Estrogen receptor (Homo sapiens) (UniProt P03372).
T1 sequence (whole entry): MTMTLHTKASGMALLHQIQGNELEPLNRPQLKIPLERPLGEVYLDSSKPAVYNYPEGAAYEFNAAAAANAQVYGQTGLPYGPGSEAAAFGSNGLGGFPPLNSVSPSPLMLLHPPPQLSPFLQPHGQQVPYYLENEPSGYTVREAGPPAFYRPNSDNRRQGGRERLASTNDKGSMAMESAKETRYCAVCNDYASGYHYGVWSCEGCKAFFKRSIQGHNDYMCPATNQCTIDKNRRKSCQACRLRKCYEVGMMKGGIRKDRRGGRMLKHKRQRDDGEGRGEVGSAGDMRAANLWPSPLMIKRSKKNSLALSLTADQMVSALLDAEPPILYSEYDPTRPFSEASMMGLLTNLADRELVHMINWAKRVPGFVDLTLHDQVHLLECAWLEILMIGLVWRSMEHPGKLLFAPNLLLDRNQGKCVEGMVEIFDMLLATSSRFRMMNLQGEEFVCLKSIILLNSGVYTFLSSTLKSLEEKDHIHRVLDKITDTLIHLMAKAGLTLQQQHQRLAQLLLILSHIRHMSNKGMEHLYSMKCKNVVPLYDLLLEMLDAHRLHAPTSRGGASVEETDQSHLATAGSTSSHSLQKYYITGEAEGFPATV
In words: Downregulation of ERalpha expression in human MCF7 cells after 6 hrs by Western blot method. In a few lines:
(§1)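 MCF-7 cells kept in DMEM with 10% FBS, kanamycin and 10 μg/mL insulin, then exposed to compounds for 6 h. Lysates made in SDS buffer (0.1 M Tris-HCl pH 8.0, 10% glycerol, 1% SDS), boiled, BCA-normalized and run on SDS-PAGE. Blots probed with anti-ERα, AR, AhR or VDR and β-actin or lamin B. Chemiluminescence quantified as target/loading-protein ratio; means ± S.E., n=3.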
In general terms: In western blotting, separated proteins are transferred to a membrane and probed.

In series [2] the target is T1, Estrogen receptor (Homo sapiens). Nature of the series: Downregulation of ERalpha expression in human MCF7 cells at 3 uM after 6 hrs by Western blot method relative to beta-actin. Put shortly:
as §1

Series [3] deals with T2, Aryl hydrocarbon receptor (Homo sapiens, UniProt P35869).
T2 sequence (P35869 whole entry): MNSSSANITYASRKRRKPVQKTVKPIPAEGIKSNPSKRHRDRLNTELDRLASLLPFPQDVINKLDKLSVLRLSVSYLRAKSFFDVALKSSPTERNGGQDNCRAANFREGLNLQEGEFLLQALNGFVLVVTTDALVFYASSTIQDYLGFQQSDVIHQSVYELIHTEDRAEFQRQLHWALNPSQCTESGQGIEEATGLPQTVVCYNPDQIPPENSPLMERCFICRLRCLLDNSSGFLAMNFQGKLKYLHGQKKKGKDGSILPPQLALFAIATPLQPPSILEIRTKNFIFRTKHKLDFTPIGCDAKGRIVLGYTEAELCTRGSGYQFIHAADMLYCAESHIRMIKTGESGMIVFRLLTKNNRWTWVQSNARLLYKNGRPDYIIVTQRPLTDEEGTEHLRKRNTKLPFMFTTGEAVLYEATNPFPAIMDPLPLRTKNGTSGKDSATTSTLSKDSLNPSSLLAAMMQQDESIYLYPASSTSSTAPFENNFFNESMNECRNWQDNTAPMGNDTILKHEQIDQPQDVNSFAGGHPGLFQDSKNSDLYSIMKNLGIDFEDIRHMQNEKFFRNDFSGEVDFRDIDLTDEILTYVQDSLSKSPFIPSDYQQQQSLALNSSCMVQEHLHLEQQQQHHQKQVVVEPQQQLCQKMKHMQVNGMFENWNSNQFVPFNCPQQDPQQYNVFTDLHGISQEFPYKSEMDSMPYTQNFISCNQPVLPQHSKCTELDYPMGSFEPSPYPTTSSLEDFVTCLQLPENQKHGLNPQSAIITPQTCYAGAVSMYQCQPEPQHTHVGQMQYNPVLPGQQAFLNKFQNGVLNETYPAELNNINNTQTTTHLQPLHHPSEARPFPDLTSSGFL
Nature of the series: Downregulation of AhR expression in human MCF7 cells at 3 uM after 6 hrs by Western blot method relative to lamin B. The note with it: mcf7, 6 h. Put shortly:
as §1

Series [4] concerns the target T1, Estrogen receptor (Homo sapiens). In words: Downregulation of ERalpha expression in human MCF7 cells at 10 uM after 6 hrs in presence of proteasome inhibitor MG132 by Western blot method relative to lamin B. In a few lines: as §1
Series [5] has as its target T3, Androgen receptor (Homo sapiens) (UniProt P10275).
T3 sequence (whole entry): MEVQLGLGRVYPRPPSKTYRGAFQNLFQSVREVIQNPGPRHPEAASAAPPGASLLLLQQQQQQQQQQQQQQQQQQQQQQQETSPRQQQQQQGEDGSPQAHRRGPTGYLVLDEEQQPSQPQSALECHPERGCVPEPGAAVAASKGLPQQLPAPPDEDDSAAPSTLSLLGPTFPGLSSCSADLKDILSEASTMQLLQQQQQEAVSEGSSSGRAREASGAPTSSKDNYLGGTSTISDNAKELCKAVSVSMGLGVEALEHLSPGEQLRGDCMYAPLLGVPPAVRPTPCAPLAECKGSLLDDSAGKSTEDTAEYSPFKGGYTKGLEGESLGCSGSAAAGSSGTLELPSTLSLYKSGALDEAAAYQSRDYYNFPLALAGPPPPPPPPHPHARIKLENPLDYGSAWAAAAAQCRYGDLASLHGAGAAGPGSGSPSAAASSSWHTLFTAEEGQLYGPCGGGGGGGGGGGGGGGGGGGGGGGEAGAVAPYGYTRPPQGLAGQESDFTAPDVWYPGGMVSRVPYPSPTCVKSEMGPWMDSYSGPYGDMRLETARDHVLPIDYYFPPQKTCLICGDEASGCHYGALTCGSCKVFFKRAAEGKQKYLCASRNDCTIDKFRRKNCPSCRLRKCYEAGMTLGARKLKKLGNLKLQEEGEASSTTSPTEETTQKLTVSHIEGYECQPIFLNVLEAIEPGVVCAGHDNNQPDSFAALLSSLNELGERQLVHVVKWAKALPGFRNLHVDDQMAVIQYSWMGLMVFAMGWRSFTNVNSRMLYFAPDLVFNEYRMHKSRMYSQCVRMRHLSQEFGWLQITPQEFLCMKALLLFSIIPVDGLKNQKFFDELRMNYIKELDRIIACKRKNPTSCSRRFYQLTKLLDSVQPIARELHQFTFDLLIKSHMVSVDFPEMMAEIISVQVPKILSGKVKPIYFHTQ
Nature of the series: Downregulation of androgen receptor expression in human MCF7 cells at 3 uM after 6 hrs in presence of proteasome inhibitor MG132 by Western blot method relative to lamin B. In a few lines:
as §1

For `CCCCCCCCCCNCCOc1ccc(C(CCC)(CCC)c2ccc(O)c(C)c2)cc1C`, the Activity result in series [1] was “Dose-dependent effect”; in series [2], 57%; in series [3] it was 80%; in series [4], 105%; in series [5], 78%.
